The record followed here is ChEMBL document CHEMBL2390954, “Discovery of a synthetic Aminopeptidase N inhibitor LB-4b as a potential anticancer agent” (Bioorg Med Chem Lett, 2013).

pIC50: −log10 of the molar value. The source made the active and inactive calls. The calls are words filed in the database; no cut-off is given here. Bounds are passed on as bounds.

Series [1] relates to HUVEC. The series is described as follows: Acute cytotoxicity against HUVEC at 100 ug/ml after 8 hrs by microscopic analysis. The class given is cell-based. The following applies: human. The method in brief: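 Acute cytotoxicity judged by microscopic inspection of treated samples during the assay period on Matrigel.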
The subject of the next series is Aorta. As to the kind of experiment: Antiangiogenic activity against Sprague-Dawley rat aortic rings assessed as inhibition of new microvessel growth at 100 ug/ml after 6 days. The class given is functional, tissue-based. A digest of the protocol:
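Rat aortic rings embedded on Matrigel; microvessel outgrowth from the ring scored and expressed as inhibition rate versus control; mean with SD from three independent experiments.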

In series [2] the test system is HUVEC. As to the kind of experiment: Antiangiogenic activity in HUVEC assessed as inhibition of tube formation at 100 ug/ml after 8 hrs by microscopic analysis. The class given is functional, cell-based. The conditions noted are these: Homo sapiens. The method in brief: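 HUVECs plated on Matrigel to form capillary tube-like structures; tubular structure formation scored as inhibition rate versus untreated control; mean with SD from three independent experiments.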

The test system of series [3] is ES2. The series is described as follows: Antiinvasive activity against human ES2 cells in matrigel-coated transwell chamber after 8 hrs by Crystal violet staining-based microscopy. The class given is functional, cell-based. A digest of the protocol: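 Invasion assessed in Matrigel-coated Transwell chambers; ES-2 cells allowed to invade the Matrigel and reach the other side of the membrane over 8 h; graded doses tested.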

Series [4] addresses T1, Aminopeptidase N (Homo sapiens, UniProt P15144). As to the kind of experiment: Ratio of betastatin IC50 to compound IC50 for APN in human ES-2 cells. The class given is cell-based.
Series [5] concerns ES2. The series is described as follows: Antimigratory activity against human ES2 cells in transwell chamber at 100 ug/ml after 3 hrs by Crystal violet staining-based microscopy. The class given is functional, cell-based. The method in brief:
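ES-2 cells placed in Transwell chambers with 8 µm micropore membranes, no Matrigel coating; cells crossing the membrane counted as migration rate relative to control; mean with SD from three independent experiments.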

The target of series [6] is 72 kDa type IV collagenase (Homo sapiens, UniProt P08253). As to the kind of experiment: Inhibition of recombinant MMP2 (unknown origin) using […] as substrate incubated for 5 mins prior to substrate addition measured after 60 mins by UV-Vis spectrophotometry.
Chain of 72 kDa type IV collagenase (P08253 whole entry): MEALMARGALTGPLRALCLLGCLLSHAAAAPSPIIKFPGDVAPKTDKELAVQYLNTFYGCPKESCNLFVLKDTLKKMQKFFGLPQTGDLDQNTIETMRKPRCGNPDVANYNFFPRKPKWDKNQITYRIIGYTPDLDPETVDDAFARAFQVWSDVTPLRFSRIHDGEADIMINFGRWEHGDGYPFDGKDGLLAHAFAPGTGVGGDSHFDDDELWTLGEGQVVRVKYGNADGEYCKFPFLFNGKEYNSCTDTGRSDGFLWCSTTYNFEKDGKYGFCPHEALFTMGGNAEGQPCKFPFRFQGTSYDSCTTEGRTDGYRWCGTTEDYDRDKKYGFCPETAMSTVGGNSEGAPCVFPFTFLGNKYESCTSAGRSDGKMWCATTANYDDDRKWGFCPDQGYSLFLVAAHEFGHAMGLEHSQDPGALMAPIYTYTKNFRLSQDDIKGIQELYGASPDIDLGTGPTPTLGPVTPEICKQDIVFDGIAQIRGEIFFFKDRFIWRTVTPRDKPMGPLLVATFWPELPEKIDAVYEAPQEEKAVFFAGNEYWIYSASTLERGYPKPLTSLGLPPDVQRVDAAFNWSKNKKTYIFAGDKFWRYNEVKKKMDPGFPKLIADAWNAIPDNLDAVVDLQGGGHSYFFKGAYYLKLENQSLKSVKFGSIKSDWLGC
The nature of series [7]: Cytotoxicity against human ES2 cells after 24 hrs by MTT assay. The class given is functional. The conditions noted are these: ES-2, 24 h. For orientation: Tetrazolium assays rely on reduction of a dye to a coloured formazan, in cell work by metabolically active cells.
The target of series [8] is T2, Aminopeptidase N (Sus scrofa, UniProt P15145).
T2 sequence (P15145 whole entry): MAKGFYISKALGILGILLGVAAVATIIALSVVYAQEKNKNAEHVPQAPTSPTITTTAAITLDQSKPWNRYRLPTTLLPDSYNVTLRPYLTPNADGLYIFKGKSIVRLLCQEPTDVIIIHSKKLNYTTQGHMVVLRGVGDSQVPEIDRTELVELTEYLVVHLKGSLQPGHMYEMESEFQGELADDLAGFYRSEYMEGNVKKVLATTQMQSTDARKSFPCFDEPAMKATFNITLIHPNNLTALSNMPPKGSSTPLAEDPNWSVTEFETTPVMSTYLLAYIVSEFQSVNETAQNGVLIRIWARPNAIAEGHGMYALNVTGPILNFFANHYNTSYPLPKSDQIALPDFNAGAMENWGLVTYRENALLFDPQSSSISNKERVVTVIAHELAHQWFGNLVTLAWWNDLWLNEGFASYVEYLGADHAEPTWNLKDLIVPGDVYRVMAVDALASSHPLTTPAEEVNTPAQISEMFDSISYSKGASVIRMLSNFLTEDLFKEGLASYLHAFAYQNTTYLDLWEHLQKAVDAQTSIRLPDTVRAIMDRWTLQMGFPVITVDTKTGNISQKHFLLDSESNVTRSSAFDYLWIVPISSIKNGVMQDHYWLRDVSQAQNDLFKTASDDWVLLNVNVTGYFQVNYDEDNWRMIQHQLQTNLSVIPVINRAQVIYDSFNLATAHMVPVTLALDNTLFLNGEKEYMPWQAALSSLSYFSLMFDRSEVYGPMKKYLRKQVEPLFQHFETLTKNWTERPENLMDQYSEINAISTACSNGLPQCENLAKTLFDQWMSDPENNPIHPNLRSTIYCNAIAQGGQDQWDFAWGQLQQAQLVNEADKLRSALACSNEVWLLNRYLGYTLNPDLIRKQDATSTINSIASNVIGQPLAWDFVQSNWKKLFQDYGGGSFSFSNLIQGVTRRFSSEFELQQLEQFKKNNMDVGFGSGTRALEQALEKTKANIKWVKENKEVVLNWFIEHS
As to the kind of experiment: Inhibition of pig kidney APN using L-Leu-p-nitroanilide as substrate incubated for 5 mins prior to substrate addition measured after 30 mins by UV-Vis spectrophotometry.

The target of series [9] is T1, Aminopeptidase N. As to the kind of experiment: Inhibition of APN in human ES-2 cells using L-Leu-p-nitroanilide as substrate incubated for 5 mins prior to substrate addition measured after 1 hr by UV-Vis spectrophotometry. The class given is cell-based.

The pIC50 is −log10 of the IC50, conventionally taken in molar units. A word on the GI50: it is the concentration giving 50% growth inhibition. The low end stands for more potent growth inhibition, the high end for less potent growth inhibition.

T1 sequence (P15144 whole entry): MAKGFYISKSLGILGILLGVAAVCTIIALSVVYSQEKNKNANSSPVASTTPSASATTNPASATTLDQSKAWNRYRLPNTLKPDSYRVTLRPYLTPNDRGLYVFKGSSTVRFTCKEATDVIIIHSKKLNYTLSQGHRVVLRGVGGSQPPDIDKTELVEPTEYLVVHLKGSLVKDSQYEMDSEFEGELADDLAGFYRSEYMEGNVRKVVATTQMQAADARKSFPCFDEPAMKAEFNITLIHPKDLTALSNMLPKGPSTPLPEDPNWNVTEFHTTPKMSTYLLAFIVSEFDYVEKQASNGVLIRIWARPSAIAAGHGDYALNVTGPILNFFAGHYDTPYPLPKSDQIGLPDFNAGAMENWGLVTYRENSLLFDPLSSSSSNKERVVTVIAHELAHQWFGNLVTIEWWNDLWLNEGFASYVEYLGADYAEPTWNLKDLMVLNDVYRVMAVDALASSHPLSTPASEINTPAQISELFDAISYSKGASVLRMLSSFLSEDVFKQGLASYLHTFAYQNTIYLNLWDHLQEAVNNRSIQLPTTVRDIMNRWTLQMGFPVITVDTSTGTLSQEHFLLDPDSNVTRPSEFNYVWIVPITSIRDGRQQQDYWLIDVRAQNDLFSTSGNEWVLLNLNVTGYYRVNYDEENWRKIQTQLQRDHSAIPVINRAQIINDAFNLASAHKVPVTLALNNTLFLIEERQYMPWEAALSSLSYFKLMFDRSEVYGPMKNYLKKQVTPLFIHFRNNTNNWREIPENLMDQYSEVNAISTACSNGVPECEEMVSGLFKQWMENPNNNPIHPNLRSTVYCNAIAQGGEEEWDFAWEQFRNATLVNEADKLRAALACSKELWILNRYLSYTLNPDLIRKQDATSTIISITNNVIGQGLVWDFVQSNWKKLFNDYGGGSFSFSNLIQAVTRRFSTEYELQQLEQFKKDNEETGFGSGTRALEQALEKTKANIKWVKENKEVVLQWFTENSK

Consider `CC(C)C[C@H](NC(=O)NCc1ccccc1)C(=O)NO`, for which the Activity result is “Non-toxic” with HUVEC [1] and “Dose-dependent effect” with ES2 [3]. For the same molecule, the result with Aorta and with HUVEC [2] was Active. For the same molecule, the Ratio IC50 at Aminopeptidase N [4] came to 10. In addition, the outcome in the series with ES2 [5] was inactive. The pIC50 in series [6] was less than 3.30; on Aminopeptidase N [8], 6.07; against Aminopeptidase N [9], 5.52. The molecule also gave a GI50 in series [7] of more than 1000 µM.
Take `CC(C)C[C@H](NC(=O)[C@@H](O)[C@H](N)Cc1ccccc1)C(=O)O` [UBENIMEX]: the values for the Activity entry in the series with HUVEC [1] and in the series with ES2 [3] were “Non-toxic” and “Dose-dependent effect”, respectively. Also, the result in the series with Aorta and in the series on HUVEC [2] was Active. For the same molecule, in the series with ES2 [5], the result was inactive. Further, it took 350 µM to inhibit growth in series [7] by half (GI50).
